Most compounds without a hit are left out; they make up all but 1.8% or so of the library.
RanGTP-Imp inh = disruptors of Ran-importin-beta complex formation – biochemical, FRET, CFP-Ran, YFP-importin-beta, homogeneous, primary screen; 300,000 tested, 1.1% active; inhibition, % (no concentration beside the values); cell-free CFP-Ran/YFP-importin-beta FRET ratio; AID 2216;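 active means more than half of the replicate wells show a fall in the fluorescence ratio signal beyond about 16%, limit read from the data, passing the limit was not always enough; inconclusive means exactly half of the replicate wells pass the set limit; inactive means fewer than half of replicates pass the limit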;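 further: 0% = DMSO wells and 100% = Ran loaded with GDP instead of GTP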
Runt-CBFb FRET = inhibitors of human RUNX1 Runt domain binding to CBFb; AID 1496; Q01196+Q13951; 220,000 tested, 0.46% active; inhibition, % at 20 µM; Cerulean-Runt/Venus-CBFb FRET ratio 530/480, 1 h;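 active means inhibition over about 50% at 20 µM in the single-dose screen, limit read from the data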;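 further: 0% = DMSO wells and 100% = excess unlabeled CBFb competitor control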
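Reagent – Venus-CBFb binding partner, 100 nM · Assay system – Cerulean-tagged RUNX1 Runt domain (FRET donor) fusion protein · Input – 100 nM per protein · Incubation – two 1 h room-temperature incubations shielded from light · Measured by – FRET fluorescence · Medium – Tris buffer pH 7.5 with salts and BSA · Benchmarks – unlabeled CBFb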
Hck-Nef inh = human Hck-Nef kinase inhibition | P08631 | Recombinant Hck-YEEI plus Nef, Z-Lyte FRET kinase assay | inhibition, % at 20 µM | 220,000 tested, 0.68% active | AID 463187;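 active means Hck-Nef kinase inhibition above about 50%, limit read from the data; inactive means inhibition below that limit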;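 further: 0% = DMSO with Hck plus Nef and 100% = Hck alone without Nef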
Target sequence (P08631 whole entry, looked up): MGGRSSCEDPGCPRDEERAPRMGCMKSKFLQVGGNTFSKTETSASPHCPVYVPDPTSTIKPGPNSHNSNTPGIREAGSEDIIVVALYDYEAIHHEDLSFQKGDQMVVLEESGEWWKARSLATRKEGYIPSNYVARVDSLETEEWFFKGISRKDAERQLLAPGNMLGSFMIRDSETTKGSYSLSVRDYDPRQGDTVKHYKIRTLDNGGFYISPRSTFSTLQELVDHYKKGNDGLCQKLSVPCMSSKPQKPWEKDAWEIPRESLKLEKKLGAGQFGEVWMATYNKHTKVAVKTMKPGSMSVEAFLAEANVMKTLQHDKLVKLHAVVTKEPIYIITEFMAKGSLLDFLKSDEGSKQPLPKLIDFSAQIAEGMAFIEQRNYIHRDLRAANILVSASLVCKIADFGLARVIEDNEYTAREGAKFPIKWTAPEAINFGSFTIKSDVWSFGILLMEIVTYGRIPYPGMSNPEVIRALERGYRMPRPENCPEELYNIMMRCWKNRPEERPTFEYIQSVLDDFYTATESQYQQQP
Runt-SMMHC FRET = inhibitors of human RUNX1 Runt domain binding to CBFb-SMMHC. Q01196+Q13951. Cerulean-Runt/Venus-CBFb-SMMHC FRET ratio 530/480, 1 h. inhibition, % at 20 µM. 220,000 tested, 0.74% active. AID 1434;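 active means mean inhibition across duplicate retests at 20 µM reaching about 50%, limit read from the data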;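 further: 0% = DMSO wells and 100% = wells with excess untagged CBFb-SMMHC; inhibitors lower the FRET ratio by blocking Runt binding to CBFb-SMMHC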
The depositor's hits bear a star; ? = inconclusive; nt = not tested or not shown.

SMILES | RanGTP-Imp inh | Runt-CBFb FRET | Hck-Nef inh | Runt-SMMHC FRET
COCCn1ccc2c(OCC(=O)NCCc3ccccc3)cccc2c1=O | 0.6 | nt | nt | nt
O=S(=O)(Nc1nc2ccccc2nc1N1CCc2ccccc2C1)c1ccc(Cl)cc1 | -6.2 | -0.7 | 4.4 | 7.8
O=C1/C(=C\c2ccco2)SC(=S)N1c1ccc(O)cc1 | -2.5 | 21.9 | 71.9* | 11.2
CC(=O)Nc1ccc(N2CCc3c(C)c(C#N)c4nc5ccccc5n4c32)cc1 | 110.5* | 4.2 | 4.0 | 80.6*
CCOc1ccc(C(=O)NCC(c2cccs2)N(C)C)cc1OCC (stereo unspecified) | -4.0 | 0.4 | 0.7 | 0.2
Nc1ccccc1-c1nc2ccccc2s1 | 4.9 | 21.6 | 37.5 | 55.1*
COCCNc1c2c(c(C#N)c3nc4ccccc4n13)CCCC2 | 20.5* | 35.6 | 25.2 | 75.4*
CCOC(=O)c1c(NC(=O)CCS(=O)(=O)c2ccccc2)sc2c1CCN(C)C2 | 125.5* | nt | nt | nt
Cc1ccccc1C(=O)NC(=S)N(C)CCc1ccccn1 | 2.2 | 0.2 | 9.5 | -4.2
COC(=O)/C(C#N)=C1/C=Cc2ccccc2N1C | 0.2 | -2.2 | 4.6 | -2.0
CCOC(=O)N1CCN(CC(=O)Nc2sc(CC)cc2C(=O)c2ccc(OC)cc2)CC1 | 4.4 | -6.6 | -4.5 | -8.4
CCCCCn1c(=NC(=O)c2ccco2)c(C(=O)OCC)cc2c(=O)n3ccccc3nc21 | 136.9* | 10.8 | 31.4 | 42.1
Cc1ccc(S(=O)(=O)c2cc3c(=O)n4cccc(C)c4nc3n(CC3CCCO3)c2=N)cc1 (stereo unspecified) | nt | 112.3* | nt | 37.9
CC(C)[C@H](NC(=O)N1CCn2c1nc1ccccc12)C(=O)N1CCCCC1 | 5.8 | nt | nt | nt
COc1cccc(NC(=O)CCCCCN2C(=O)[C@@H]3Cc4ccccc4CN3C2=O)c1 | 2.5 | nt | nt | nt
CN(C)C(=O)c1ccc(-n2cccn2)nc1 | 4.1 | -1.2 | 19.2 | -18.6
CCOC(=O)c1sc(NC(=O)Cc2ccc(F)cc2)nc1C | -0.2 | -2.4 | 25.5 | 1.7
COc1ccc(N=Nc2c(C)[nH]c3ccccc23)cc1 | 3.6 | nt | nt | nt
O=C1NC(=S)S/C1=C\c1ccc(SCc2ccco2)o1 | nt | 38.7 | 84.9* | 34.5
CN(c1cccc(NC(=O)CN(c2cccc(F)c2)S(C)(=O)=O)c1)S(C)(=O)=O | nt | 0.3 | 4.2 | 2.5
Cc1ccc2c(C)c(C(=O)N(C)C(C)c3ccon3)oc2c1C (stereo unspecified) | 1.9 | nt | nt | nt
COc1cc(NC(=O)COC(=O)CSc2cc(C)ccc2C)c(C)cc1[N+](=O)[O-] | ? | 0.2 | 0.0 | -6.9
CCc1c(C)c2cc(Cl)c(O)c(CN(C)C)c2oc1=O | 39.5* | 92.4* | 122.8* | 91.6*
COCCn1c(-c2ccco2)nc2nc3ccccc3nc21 | 19.5* | 7.7 | 119.6* | 65.6*
O=C(Cn1nc(-c2ccccc2)c2ccccc2c1=O)NCCO | -1.1 | nt | nt | nt
SMILES | RanGTP-Imp inh | Runt-CBFb FRET | Hck-Nef inh | Runt-SMMHC FRET
CCN(CC)c1ccc(C=C(c2nnnn2-c2ccc(C)cc2)c2nnnn2-c2ccc(C)cc2)cc1 | -6.8 | -85.7 | -2.7 | -194.9
CSc1ccc(C2NC(=O)c3c(sc4c3CCN(C)C4)N2)cc1 (stereo unspecified) | 112.2* | 110.2* | 10.4 | 64.1*
CCOC(=O)C1=NOC(CNc2ncc(C(F)(F)F)cc2Cl)C1 (stereo unspecified) | 4.3 | -2.3 | 2.3 | 0.7
NC(=S)n1[nH]c(-c2ccc([N+](=O)[O-])cc2)c(N=Nc2ccc(O)cc2)c1=O | ? | 6.0 | 1.1 | -1.1
CCC(C)n1c(-c2ccco2)nc2nc3ccccc3nc21 (stereo unspecified) | 0.5 | nt | 27.8 | 9.6
CCOCCCn1c(SCC(=O)NCc2ccc3c(c2)OCO3)nc2ccccc2c1=O | -1.8 | -4.6 | 21.7 | -1.2
COc1ccccc1C1C2=C(CCCC2=O)N(CC(=O)O)C2=C1C(=O)CCC2 | 117.7* | nt | nt | nt
Nn1c(SCc2cccc(Br)c2)nnc1-c1ccncc1 | 5.5 | 0.7 | 10.4 | 3.1
CC(=O)c1ccc([N+](=O)[O-])c(CS(=O)(=O)c2ccccc2)c1 | -0.1 | nt | nt | nt
Nc1c2c(nc3sc4c(c13)CCCC4)CCCCCC2 | -8.5 | 0.0 | 58.6* | -0.8
C=CCOC(=O)C1=C(C)OC(N)=C(C#N)C1c1ccc2c(c1)OCO2 (stereo unspecified) | 24.9* | 0.5 | 4.8 | 4.6
O=C(CN1CCN(C(=O)c2ccco2)CC1)N1CCc2[nH]c3ccccc3c2C1 | 29.3* | -24.0 | -21.3 | -27.4
CNC(=O)c1c(NC(=O)c2ccc(S(=O)(=O)N3CC(C)OC(C)C3)cc2)sc2c1CCN(C(C)C)C2 (stereo unspecified) | 62.3* | nt | nt | nt
Nc1ccc(O)c(-c2nc3ccccc3s2)c1 | 24.8* | 7.6 | 6.0 | 28.1
Cc1cccn2c(=O)c3cc(C(=O)N4CCCc5ccccc54)n(C)c3nc12 | nt | nt | 13.1 | nt
O=c1c2ccccc2c(C=Nc2ccc(O)cc2)c(O)n1Cc1ccccc1 | 33.3* | -79.8 | 17.8 | -78.8
CC1=Nc2ccc(C)c3nc(C)cc(c23)N1c1ccc(C)cc1 | 64.7* | nt | 2.0 | nt
CCN1CCc2c(sc(NC(=S)NC(=O)c3ccccc3)c2C#N)C1 | 140.8* | 11.7 | -0.6 | -14.1
COc1ccc(OCC(=O)Nc2cccc(-c3nc4ccccc4[nH]3)c2)cc1 | 30.7* | -1.9 | 2.4 | 1.8
CCN1CCc2c(sc(NC(=S)NC(=O)c3ccco3)c2C(N)=O)C1 | 163.2* | 11.5 | -42.3 | 57.8*
COc1ccc(Cn2c(O)c(C=Nc3ccc(O)cc3)c3ccccc3c2=O)cc1 | 30.4* | -175.4 | -1.4 | 8.6
O=C(N/N=C/c1coc2ccccc2c1=O)c1ccc(Cl)cc1 | 2.4 | nt | nt | nt
CCOC(=O)c1sc(N=NC2=C(O)CCCC2=O)c(C(=O)OCC)c1C | 5.4 | -16.4 | 51.4* | -19.5
Cc1cc(=O)oc2cc3c(cc12)OCCN3 | 97.1* | 9.8 | 106.6* | 43.7
CCOC(=O)C1CCN(c2nc3ccccc3nc2C(C#N)C(=O)OCCOC)CC1 (stereo unspecified) | ? | 0.8 | -16.8 | 6.4
SMILES | RanGTP-Imp inh | Runt-CBFb FRET | Hck-Nef inh | Runt-SMMHC FRET
CSc1ccc(C(=O)N2CCC(CCC(=O)NCc3ccc(F)cc3)CC2)cc1 | 0.7 | nt | nt | nt
COc1ccc2[nH]c(=O)cc(C(=O)O)c2c1 | 5.9 | -1.7 | 23.1 | 3.1
CN(C)/C=C1/Sc2ccccc2C1=O | 18.5* | 27.7 | -0.4 | 61.6
O=S(=O)(Nc1cccnc1)c1ccc(Br)c2ccccc12 | -0.8 | nt | nt | nt
CCOC(=O)C1=C(CBr)NC(=O)NC1C (stereo unspecified) | 3.1 | 2.0 | 5.5 | -21.0
Cc1c(C=O)c2ccccn2c1C(=O)c1cccs1 | 1.1 | 60.6* | 2.3 | 87.1*
Cc1[nH]n(-c2ccccc2)c(=O)c1C=Nc1ccc2[nH]c(=O)[nH]c2c1 | 1.7 | -0.8 | 1.2 | -10.6
CC(=O)c1cccc(NC(=O)Nc2c(C)nn(C)c2C)c1 | 63.3* | 0.5 | -0.2 | -0.8
COc1ccc(/C=C/c2nnc(NC(=O)COc3ccc(C)cc3)s2)cc1 | 0.0 | 2.3 | 6.0 | 6.4
COc1ccc(CCNC(=O)c2cc3c(=O)n4cccc(C)c4nc3n(Cc3ccncc3)c2=N)cc1 | nt | 105.3* | nt | 132.4*
COc1cc(OC)c(OC)cc1/C=N/Nc1ncnc2c1[nH]c1ccccc12 | ? | 19.6 | 52.7* | 75.0*
O=C(CN1C(=O)NC2(CCCCC2)C1=O)Oc1ccc2c(C(F)(F)F)cc(=O)oc2c1 | 32.7* | nt | nt | nt
N#Cc1ccsc1NC(=O)C1CCN(S(=O)(=O)c2cccs2)CC1 | -3.0 | nt | nt | nt
CNC(=O)/C(C#N)=C/c1c(N2CCN(c3ccc(OC)cc3)CC2)nc2c(C)cccn2c1=O | 7.8 | nt | nt | nt

Assay outcomes from PubChem BioAssay.
